Bioassay records as filed in PubChem BioAssay.
HEK293 NFkB inh = inhibitors of PMA/ionomycin-induced NF-kB reporter, primary screen, antigen receptor NF-kB inhibitor project, cell-based, HEK-293 luciferase reporter, luminescence; HEK-293 NF-kB luciferase reporter; inhibition, % at 3 µM; 62,000 compounds, 0.21% hits; AID 465, 2006;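 active = inhibition above the mean of all tested compounds plus 3 SD, cut at about 40% in these data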;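 also: 0% = stimulated DMSO wells and 100% = 10 µM reference inhibitor 5653914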
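Timing: 1 h pretreatment, 16 h stimulation, 37 °C; system: HEK-293 cells with stable firefly luciferase reporter driven by four HIV NF-kB elements; doses: 3 µM once, 0.30% DMSO; measured by: luciferase luminescence; control set: DMSO and 10 µM reference inhibitor; repeats: single test; reagent: PMA plus ionomycin mix as NF-kB-activating stimulus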
AP ELISA ortho = alternative complement pathway inhibitors, primary screen, biochemical, ELISA, human serum, orthogonally pooled compounds | inhibition, % at 5 µM | LPS-coated ELISA, C3 deposition; tested in compound mixtures | 62,000 compounds, 0.08% hits;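 active = inhibition above 30% in each of the two pooled mixtures holding the compound, so the lower value exceeds 30%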;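 also: 0% = serum in Mg-EGTA without compound and 100% = EDTA serum blank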
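Test system: human serum alternative complement pathway, C3 deposition on LPS-coated wells; also added: Plate-bound LPS; doses: 5 µM per compound in ten-compound mixtures; schedule: 1 h at 37 °C; detection: Anti-C3 ELISA, OD 450 nm; evaluation: percent inhibition of C3 deposition onto LPS; repeats: two pool placements per compound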
Ec RNAP inh = E. coli RNAP inhibitors, biochemical | DNA-directed RNA polymerase subunit beta (Escherichia coli (strain K12)), P0A8V2 | E. coli RNA polymerase, fluorescence transcription assay | inhibition, %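 (tested at 10 µM)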 | 62,000 compounds, 0.2% hits; in the data active = inhibition above about 20%;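 also: 0% = enzyme without compound and 100% = no enzyme blank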
DAT uptake mod = changed hDAT dopamine uptake under cocaine IC80, either direction, primary screen, cocaine antagonist project, cell-based, LLC-PK1 hDAT, [14C]-dopamine uptake, MLSMR. LLC-PK1 hDAT cells, [14C]-dopamine uptake with cocaine IC80; actives deviate in either direction. B-score at 10 µM. 110,000 compounds, 1.3% hits. AID 449768, 2010;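 active = Z score or B-score, a plate-position-corrected score, falls beyond the plate's 99.7% confidence bounds, in either direction; inactive = both scores lie inside the 99.7% bounds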;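 also: scored against the spread of the other compound wells on the same plate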
D1 allo mod = D1 CRE-luciferase signal change, two-sided – cell-based, HEK293 D1, dopamine EC30, D1 allosteric modulator project, primary screen. dopamine EC30 potentiation; actives deviate in either direction. B-score at 10 µM. 58,000 compounds, 5.9% hits;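 active = luminescence count or its row- and column-corrected plate score outside the 99.7% band of the plate's sample wells, on either side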
Target sequence (P21728 whole entry, looked up): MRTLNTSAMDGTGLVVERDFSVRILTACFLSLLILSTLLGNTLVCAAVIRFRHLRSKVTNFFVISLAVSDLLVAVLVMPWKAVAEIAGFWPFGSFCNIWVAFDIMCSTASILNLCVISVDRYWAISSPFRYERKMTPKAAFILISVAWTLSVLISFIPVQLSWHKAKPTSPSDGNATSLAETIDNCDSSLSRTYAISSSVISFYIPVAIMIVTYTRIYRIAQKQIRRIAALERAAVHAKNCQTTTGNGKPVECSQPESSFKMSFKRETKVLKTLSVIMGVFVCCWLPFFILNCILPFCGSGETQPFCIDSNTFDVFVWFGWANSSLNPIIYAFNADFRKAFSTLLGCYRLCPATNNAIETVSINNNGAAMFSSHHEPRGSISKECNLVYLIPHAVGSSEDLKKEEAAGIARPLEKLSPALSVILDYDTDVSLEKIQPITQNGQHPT
D1 PAM confirm = D1 receptor positive allosteric modulators, retest, confirmation, cell-based, HEK293 D1, CRE-luciferase, duplicate. luminescence at 10 µM. shares compounds with D1 allo mod. dopamine EC30 potentiation; active compounds read high. 2,200 compounds, 88% hits;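 active = luminescence in either of two replicates above the same-plate mean plus 3 SD of the low-dose dopamine control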
D1 ag no DA = D1 receptor agonism without dopamine, confirmation, mechanism study for D1 allosteric modulator project, cell-based, HEK293 D1, CRE-luciferase, secondary assay 1. AID 646, 2007. 1,900 compounds, 0.8% hits. luminescence at 10 µM. shares compounds with D1 allo mod. luminescence, no dopamine; active compounds read high; in the data active = luminescence above about 3900
Isoprot counter = counter-screen for D1 modulators: isoproterenol response in HEK293 cells. shares compounds with D1 allo mod. calls only at 10 µM. 2,200 compounds, 63% hits. AID 647. HEK293 D1 CRE-luciferase, isoproterenol EC30 counter-screen;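 active = luminescence in either replicate above plate mean of wells with a partly effective reference agonist dose plus 3 SD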;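 also: isoproterenol raises cAMP through native beta-adrenoceptor Gs so signal bypasses D1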
* = called active by the depositor; i = inactive; · = no result given; + = active, no number. Shown is part of a subset that was picked to be rich in hits.

SMILES | HEK293 NFkB inh | AP ELISA ortho | Ec RNAP inh | DAT uptake mod | D1 allo mod | D1 PAM confirm | D1 ag no DA | Isoprot counter
CNC(=O)c1nc(C)n(-c2cc(Cl)ccc2Cl)n1 | · | · | · | -1.28 | · | · | · | ·
COc1cc(-c2nc(S(=O)(=O)c3ccccc3)c(N3CCOCC3)o2)cc(OC)c1OC | 19.7 | 10.6 | 5.7 | -0.209 | 5.08* | 11504* | 1656 | +
CC1(C)OC(=O)C(=CNc2ccccc2F)C(=O)O1 | -0.2 | -1.2 | 10.7 | · | 5.72* | 9180* | 1436 | +
CCN1C(=O)c2c(C)nc3ccccc3c2C1=O | -3.7 | 29.2 | -6.6 | 0.118 | 16.3* | 15840* | 1572 | +
O=c1c2ccccc2nc2n1CC/C2=C\c1ccccc1[N+](=O)[O-] | · | · | · | -0.00423 | · | · | · | ·
COc1ccc(OC)c(-n2c(SCC(C)=O)nnc2-c2cccc(S(=O)(=O)N(C)C)c2)c1 | 13.6 | 12.1 | 4.6 | 0.263 | 3.83* | 6400 | 1712 | i
COc1ccc(C2NC(=O)CS2)cc1OC (stereo unspecified) | 16.6 | 5.7 | 1.8 | -0.0251 | 5.76* | 13168* | · | +
CCSC(C)CC1C/C(=N/O)c2c(CC)noc2C1 (stereo unspecified) | -9.9 | -5.5 | -1.2 | -0.542 | 5.31* | 8312* | 1736 | i
COc1cccc(-n2c(SC3CCOC3=O)nc3ccccc3c2=O)c1 (stereo unspecified) | 11.3 | 8.1 | 7.2 | -1 | 13.5* | 13364* | 1604 | +
CCn1cc(C(=O)OCC(=O)Nc2ccc(S(=O)(=O)N3CCCC3)cc2)c(=O)c2ccc(C)nc21 | 10.7 | -2.4 | 6.9 | · | 1.46 | · | · | ·
CCn1c(SCC(=O)Nc2cc(C)on2)nc2c(c1=O)SC(C)C2 (stereo unspecified) | 22.0 | · | · | -1.09 | 6.2* | 6212* | 1608 | i
COc1ccc(OC)c(N=c2oc3cc(O)ccc3cc2C(N)=O)c1 | 3.0 | -2.7 | 7.5 | -1.61 | -1.6 | · | · | ·
O=c1nc(-c2ccccc2)c2cc(Cl)ccc2[nH]1 | 19.0 | · | · | 0.0126 | 6.7* | 9072* | · | +
CCOC(=O)N1CCN(C(=O)C(C)(C)Oc2ccc(Cl)cc2)CC1 | 16.3 | 10.6 | 8.2 | 0.806 | 1.91* | 7408* | 1572 | i
COc1cccc2c(=O)n(CC(=O)Nc3ccccc3F)ccc12 | · | · | · | -0.111 | · | · | · | ·
Cc1cccc(-c2c3c(=O)n(C)c(=O)n(C)c3cn2CC2CCCO2)c1 (stereo unspecified) | 24.3 | -11.7 | -10.3 | 0.122 | -0.287 | · | · | ·
CCOC(=O)C(NCCCO)c1ccccc1 (stereo unspecified) | 15.2 | -0.4 | 2.4 | -0.512 | 2.81* | 7136 | 1552 | i
C#CCNC(=O)C1=C[C@H](c2cn(C(C)=O)c3ccccc23)[C@@H](CCCO)[C@H](OCC)O1 | · | · | · | -0.179 | · | · | · | ·
CCOc1nc(-c2ccncc2)nc2ccccc12 | · | -2.6 | 14.7 | 0.187 | 13.3* | 14136* | 1720 | +
CN(C)S(=O)(=O)N1CCN(S(=O)(=O)c2ccccc2)CC1 | 17.3 | -7.0 | 5.7 | -0.517 | 1.24 | · | · | ·
O=c1[nH]c2cc(Br)cnc2nc1/C=C(\O)c1ccc(F)cc1 | · | · | · | 0.0458 | · | · | · | ·
COc1ccc(C(=O)N2CCc3cc(OC)c(OC)cc3C2)cc1OC | 7.5 | 8.8 | -0.2 | 0.484 | 3.7* | 9712* | 1376 | +
CC(C)Oc1ccc(C(=O)N(CN2CCCC2=O)c2ccc(F)cc2)cc1 | -2.4 | 5.3 | 4.8 | 1.73 | 4.45* | 7800 | 1532 | i
CCOc1ccc(-c2cc3nc(C4CCN(C(=O)OC(C)(C)C)CC4)c(C(=O)O)cn3n2)cc1 | 0.0 | 4.6 | 5.5 | 3.42* | 12.7* | 13012* | 1592 | +
COc1ccc(C2C3=C(CC(c4ccco4)CC3=O)Nc3ccccc3N2C(C)=O)cc1 (stereo unspecified) | 14.9 | 4.1 | 4.7 | 1.41 | -0.187 | · | · | ·
SMILES | HEK293 NFkB inh | AP ELISA ortho | Ec RNAP inh | DAT uptake mod | D1 allo mod | D1 PAM confirm | D1 ag no DA | Isoprot counter
CCN(CC)C(=O)CN(C#N)c1nc(NC(C)C)nc(NC(C)C)n1 | · | · | 10.7 | 0.345 | · | · | · | ·
CCOc1nc(C)ccc1-c1noc(-c2ccccn2)n1 | 10.3 | 15.5 | · | 0.0661 | 8.02* | 16720* | 1708 | +
CCc1ccc(C(=O)NCC2COc3ccccc3O2)o1 (stereo unspecified) | -6.1 | 8.8 | 3.6 | 1.19 | 3.65* | 7128 | 1732 | i
CC(CCc1ccccc1)NC(=O)C1CCN(S(=O)(=O)c2cnc[nH]2)CC1 (stereo unspecified) | 17.5 | 4.7 | 12.0 | -1.84 | 0.0466 | · | · | ·
CCOC(=O)c1c(N)nn(C(=O)CC)c1-c1ccccc1 | 8.6 | · | · | -0.336 | 13* | 17424* | 1468 | +
COc1ccc(-c2nn(C)c3sc(C(=O)N4CCOCC4)cc23)cc1OC | 23.2 | 14.6 | -0.3 | -0.613 | 1.11 | · | · | ·
O=C(Nc1ccc(N2CCOCC2)cc1)c1cc2ccccc2o1 | -20.1 | -8.4 | -8.0 | -0.0155 | -0.454 | · | · | ·
Cc1nc(N)c(C#N)c(-c2ccccc2Cl)c1C | · | · | · | -0.202 | · | · | · | ·
O=C(Nc1ccccc1)c1ccc(NCc2ccco2)c(S(=O)(=O)N2CCOCC2)c1 | -6.0 | -6.3 | 7.6 | -0.979 | -2.08 | · | · | ·
COc1ccc(-c2nc(CCNC(=O)c3ccco3)cs2)cc1OC | 11.9 | 5.8 | 5.4 | 0.338 | 24* | 24816* | 1952 | +
N#Cc1ccccc1Cn1c(-c2cscn2)nc2ccccc21 | 18.8 | 4.1 | -4.0 | 0.112 | 13.4* | 15376* | 1480 | +
COc1ccc(S(=O)(=O)N(Cc2ccccc2)Cc2nc(-c3ccccc3)no2)cc1 | 19.3 | 12.6 | 3.8 | 0.188 | -0.532 | · | · | ·
CCCCNC(=O)c1cc(-c2ccc(OC)c(OC)c2)on1 | 2.8 | 4.7 | 5.9 | -0.00481 | 3.37* | 9084* | 1608 | i
CC1(C)Cc2nc(N3CCOCC3)c(C#N)cc2CO1 | 9.0 | 0.1 | · | -0.833 | 2.75* | 9156* | · | i
O=S(=O)(Nc1cccc(-c2nc3cccnc3s2)c1)c1ccc2c(c1)OCCO2 | 16.2 | 12.2 | 9.0 | 0.572 | 4.65* | 8604* | 1424 | i
